Bioassay records (PubChem BioAssay)
GRK2 inh – blocks RNA aptamer binding to human GRK2; bead flow cytometry, FAM-aptamer displacement from GRK2; P25098; hit rate 0.59% among 330,000; inhibition of aptamer binding, % at 10 µM;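 active = inhibition of aptamer binding above 40%, roughly 3 SD of noise, on plates passing a quality check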;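 note: median bead fluorescence of bound FAM aptamer so fluorescent compounds give negative values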
NadD inh – NadD (S. aureus) enzyme inhibition | purified NadD enzyme, colorimetric absorbance read-out | inhibition, % at 20 µM | hit rate 0.78% among 360,000; in the data active = inhibition above about 26%
ABHD5 PLIN5 PPI – inhibitors of human ABHD5-perilipin-5 interaction; Q00G26+Q8WTS1; Split G. princeps luciferase complementation, luminescence, 4 h; inhibition, % at 4 µM; hit rate 0.78% among 360,000; AID 602281;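 active = inhibition above the mean inhibition across every tested compound plus 3 SD, cut at about 22% in these data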
Beta2AR agonist – activates human beta-2 adrenergic receptor causing internalization. P07550. Am2.2-beta2AR cells, FAP receptor internalization, flow cytometry. response, % (concentration not given with the values). AID 504454. hit rate 0.43% among 340,000;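 active = response above a set limit, near 3 SD of response in nonfluorescent compounds, cut at about 42% in these data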
Target sequence (P07550 whole entry, looked up): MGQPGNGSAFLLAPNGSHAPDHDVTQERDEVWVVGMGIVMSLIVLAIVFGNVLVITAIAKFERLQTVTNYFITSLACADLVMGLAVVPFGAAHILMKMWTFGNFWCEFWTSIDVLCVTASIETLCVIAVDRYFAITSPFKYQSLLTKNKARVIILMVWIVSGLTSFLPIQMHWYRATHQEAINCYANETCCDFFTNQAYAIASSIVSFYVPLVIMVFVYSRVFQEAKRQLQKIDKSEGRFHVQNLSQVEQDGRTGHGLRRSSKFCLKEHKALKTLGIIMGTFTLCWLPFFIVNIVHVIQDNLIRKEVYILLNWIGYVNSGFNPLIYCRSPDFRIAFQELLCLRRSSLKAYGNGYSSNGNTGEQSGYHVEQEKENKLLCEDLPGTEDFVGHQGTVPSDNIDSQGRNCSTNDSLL
SENP1 FRET inh – SENP1 (human) catalytic domain inhibition | hit rate 0.21% among 360,000 | Q9P0U3 | inhibition, % at 10 µM | recombinant SENP1 catalytic domain, CyPet-SUMO1-YPet FRET cleavage;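 active = inhibition at least 30% at 10 µM, raw YFP signal under a set limit, fluorescence ratio 0.5 to 1.5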
Target sequence (Q9P0U3 419-644 limits assumed): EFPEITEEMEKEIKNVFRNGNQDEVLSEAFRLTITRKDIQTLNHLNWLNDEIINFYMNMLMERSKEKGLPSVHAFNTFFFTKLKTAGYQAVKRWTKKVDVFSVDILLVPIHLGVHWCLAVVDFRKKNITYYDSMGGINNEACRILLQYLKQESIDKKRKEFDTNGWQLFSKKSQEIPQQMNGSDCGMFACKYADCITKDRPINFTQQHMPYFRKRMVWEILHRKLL
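material = recombinant human SENP1 catalytic domain, His6-tagged | quantity = 20 pM enzyme | reagent = 25 nM SUMO1 FRET substrate | compound dosing = 10 µM single point, 0.5% DMSO | timing = 50 min enzyme reaction, room temperature, light-protected | detection = FRET, CFP and YFP emission | control set = no-enzyme low, enzyme-DMSO high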
B2AR ag CP1 – agonists of human beta-2 adrenergic receptor | shares compounds with Beta2AR agonist | Am2.2-beta2AR cells, FAP surface receptor, flow cytometry; active compounds read low | percent response (surface receptor), % at 10 µM | hit rate 25% among 1,100 | AID 540358;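 active = surface receptor percent response at or below 58%, roughly 3 SD from nonfluorescent compounds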
B2AR FAP counter – flagged in Am2.2 fluorescence counterscreen for beta-2AR agonists; shares compounds with Beta2AR agonist; Am2.2 cells, FAP fluorogen flow cytometry; active compounds read low; calls only at 10 µM; 1,100 tested, under 10 active; AID 588765;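 active = percent response below a set limit in fluorescence channel 1 and below 50% in channel 8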
Numbers stand for hits. Sampled rows, rich in hits. Any-hit rate of the full collection: about 2.5%.

CCCCN(C(=O)c1ccc(NC(=O)C(C)C)cc1)c1ccccc1 was read as GRK2 inh inactive, NadD inh inactive, ABHD5 PLIN5 PPI inactive, Beta2AR agonist 95, SENP1 FRET inh inactive, B2AR ag CP1 20 and B2AR FAP counter inactive.
For N#C/C(=C/c1ccc(CNC(=O)C(=O)Nc2cc(Cl)cc(Cl)c2)o1)C(=O)NCc1cccnc1 the results were GRK2 inh inactive, NadD inh inactive, ABHD5 PLIN5 PPI inactive, Beta2AR agonist inactive and SENP1 FRET inh inactive.
Screening Cc1ccc(CNC(=O)CCS(=O)(=O)c2ccc3c(c2)NC(=O)CS3)cc1 returned GRK2 inh inactive, NadD inh inactive, ABHD5 PLIN5 PPI inactive, Beta2AR agonist inactive and SENP1 FRET inh inactive.
COc1ccc(N2C(=O)CS/C2=N\C(=S)Nc2ccccc2)cc1 was read as GRK2 inh inactive, NadD inh inactive, ABHD5 PLIN5 PPI inactive, Beta2AR agonist inactive, SENP1 FRET inh inactive, B2AR ag CP1 inactive and B2AR FAP counter inactive.
Cc1ccc(Cl)cc1N1CCN(C(=O)Cc2c(C(=O)O)[nH]c3ccc(Cl)cc23)CC1 was read as GRK2 inh inactive, NadD inh inactive, ABHD5 PLIN5 PPI inactive, Beta2AR agonist 75, SENP1 FRET inh inactive, B2AR ag CP1 inactive and B2AR FAP counter inactive.
`CC1CCN(C(=O)C2CCN(S(=O)(=O)c3ccc(-n4cnnn4)cc3)CC2)CC1` gave GRK2 inh inactive, NadD inh inactive, ABHD5 PLIN5 PPI inactive, Beta2AR agonist inactive and SENP1 FRET inh inactive.
For CC(=O)c1cccc(S(=O)(=O)N2CCCC(c3nc(-c4ccc(C)o4)no3)C2)c1 (centres undefined) the results were GRK2 inh inactive, NadD inh inactive, ABHD5 PLIN5 PPI inactive, Beta2AR agonist 54, SENP1 FRET inh inactive, B2AR ag CP1 inactive and B2AR FAP counter inactive.
For C=CCn1c(CCNC(=O)c2cccs2)nnc1SCC(=O)c1ccc(Br)cc1 the results were GRK2 inh inactive, NadD inh inactive, ABHD5 PLIN5 PPI inactive, Beta2AR agonist 98.1, SENP1 FRET inh inactive, B2AR ag CP1 18.6 and B2AR FAP counter inactive.
`Cc1cccc(-n2ncc3c2CCCC3NC(=O)C2CCOCC2)c1C` (centres undefined) gave GRK2 inh inactive, NadD inh inactive, ABHD5 PLIN5 PPI inactive, Beta2AR agonist inactive and SENP1 FRET inh inactive.
O=C(CCn1c(=O)oc2ccc(Cl)cc21)NCCCN1CCOCC1 was read as GRK2 inh inactive, NadD inh inactive, ABHD5 PLIN5 PPI inactive, Beta2AR agonist 50, SENP1 FRET inh inactive, B2AR ag CP1 inactive and B2AR FAP counter inactive.
Cn1c(N2CCN(c3ccccn3)CC2)nc2c1c(=O)n(Cc1ccc(Cl)cc1)c(=O)n2C was read as GRK2 inh inactive, NadD inh inactive, ABHD5 PLIN5 PPI inactive, Beta2AR agonist 127.0, SENP1 FRET inh inactive, B2AR ag CP1 23.4 and B2AR FAP counter inactive.
`Cc1noc(C)c1COc1ccc(C(=O)NCC(c2c(F)cccc2Cl)N(C)C)cc1` (centres undefined) gave NadD inh inactive, ABHD5 PLIN5 PPI inactive, Beta2AR agonist inactive and SENP1 FRET inh inactive.
`CC(C)c1ccc(NC2CCCN(C(=O)c3ccc(N4CCOCC4)cc3)C2)cc1` (centres undefined) gave GRK2 inh inactive, NadD inh inactive, ABHD5 PLIN5 PPI inactive, Beta2AR agonist inactive and SENP1 FRET inh inactive.
Screening CC(C)Cn1c(N)c(/C=N/NC(=O)c2ccc(Cl)cc2)c(=O)n(C)c1=O returned GRK2 inh inactive, NadD inh inactive, ABHD5 PLIN5 PPI inactive, Beta2AR agonist inactive and SENP1 FRET inh inactive.
For COc1cc(OC)cc(-c2c(-c3ccsc3)c3cc(Br)ccc3n2C)c1 the results were GRK2 inh inactive, NadD inh inactive, ABHD5 PLIN5 PPI inactive, Beta2AR agonist inactive and SENP1 FRET inh inactive.
For Cc1cc(S(=O)(=O)N2CCCC2)ccc1OCC(=O)Nc1ccccc1 the results were GRK2 inh inactive, NadD inh inactive, ABHD5 PLIN5 PPI inactive, Beta2AR agonist inactive, SENP1 FRET inh inactive, B2AR ag CP1 inactive and B2AR FAP counter inactive.
For Cc1cc2c(c(C)c1CCO)C(=O)[C@H](C)C2 the results were GRK2 inh inactive, NadD inh inactive, ABHD5 PLIN5 PPI inactive, Beta2AR agonist inactive and SENP1 FRET inh inactive.
`C=C(C)C(=O)Nc1cccc(C2=NOC3(C2)C[C@@H](C(N)=O)N(C(=O)[C@H]2CCC(=O)N2)C3)c1` (some centres undefined) gave GRK2 inh inactive, NadD inh inactive, ABHD5 PLIN5 PPI inactive, Beta2AR agonist inactive and SENP1 FRET inh inactive.
O=C(COc1ccc(S(=O)(=O)N2CCCC2)cc1Cl)Nc1ccc2c(c1)OCO2 was read as GRK2 inh inactive, NadD inh inactive, ABHD5 PLIN5 PPI inactive, Beta2AR agonist inactive, SENP1 FRET inh inactive, B2AR ag CP1 inactive and B2AR FAP counter inactive.
Screening Cc1ccc(NC(=O)c2cc(N3C(=O)C=CC3=O)ccc2Cl)cc1C returned GRK2 inh inactive, NadD inh inactive, ABHD5 PLIN5 PPI inactive, Beta2AR agonist 78.8, SENP1 FRET inh inactive, B2AR ag CP1 inactive and B2AR FAP counter inactive.
Screening CCN(CC)CCNc1ccc(CO)c2sc3ccccc3c(=O)c12 returned GRK2 inh inactive, NadD inh inactive, ABHD5 PLIN5 PPI inactive, Beta2AR agonist inactive and SENP1 FRET inh inactive.
Cc1nc(CCNC(=O)CC2C(=O)NCCN2Cc2ccoc2)nc2c1CCCC2 (centres undefined) was read as GRK2 inh inactive, NadD inh inactive, ABHD5 PLIN5 PPI inactive, Beta2AR agonist inactive and SENP1 FRET inh inactive.
For Cc1ccccc1C(=O)OC1CCCN(C)C1 (centres undefined) the results were GRK2 inh inactive, NadD inh inactive, ABHD5 PLIN5 PPI inactive, Beta2AR agonist 49, SENP1 FRET inh inactive, B2AR ag CP1 inactive and B2AR FAP counter inactive.
CC(NCCc1ccc(O)cc1)C(O)c1ccc(O)cc1 (centres undefined) was read as GRK2 inh inactive, NadD inh inactive, ABHD5 PLIN5 PPI inactive, Beta2AR agonist inactive, SENP1 FRET inh inactive, B2AR ag CP1 inactive and B2AR FAP counter inactive.
C=CCn1c(C)cc(C(=O)COc2ccc(N(C)S(=O)(=O)c3ccc(NC(C)=O)cc3)cc2)c1C was read as GRK2 inh inactive, NadD inh inactive, ABHD5 PLIN5 PPI inactive, Beta2AR agonist 44, SENP1 FRET inh inactive, B2AR ag CP1 inactive and B2AR FAP counter inactive.
CN(C(=O)c1ccc(NC(=O)Cc2cccc(NC(=O)C3CCN(C(=O)C4CCCCC4)CC3)c2)cc1)C1CCCC1 was read as GRK2 inh inactive, NadD inh inactive, ABHD5 PLIN5 PPI inactive, Beta2AR agonist 54, SENP1 FRET inh inactive, B2AR ag CP1 inactive and B2AR FAP counter inactive.
CCN(CC(=O)Nc1c(F)cccc1F)C(=O)C1CC1 was read as GRK2 inh inactive, NadD inh inactive, ABHD5 PLIN5 PPI inactive, Beta2AR agonist inactive and SENP1 FRET inh inactive.
`Cc1ccc(C)c(S(=O)(=O)N2CCN(C(=O)C3CCN(C(=O)c4ccc(F)cc4)CC3)CC2)c1` gave GRK2 inh inactive, NadD inh inactive, ABHD5 PLIN5 PPI inactive, Beta2AR agonist 60.2, SENP1 FRET inh inactive, B2AR ag CP1 inactive and B2AR FAP counter inactive.
